Assay results: ChEMBL document CHEMBL1140908, “New insights into the design of inhibitors of human S-adenosylmethionine decarboxylase: studies of adenine C8 substitution in structural analogues of S-adenosylmethionine” (J Med Chem, 2009)

Legend:
[1] = target: T1, S-adenosylmethionine decarboxylase proenzyme (Homo sapiens) (UniProt P17707); experiment: Inhibition of human C-terminal His-tagged AdoMetDC assessed as release of 14CO2 from S-adenosyl-L-[carboxy-14C]methionine at 100 uM
T1 sequence (whole entry): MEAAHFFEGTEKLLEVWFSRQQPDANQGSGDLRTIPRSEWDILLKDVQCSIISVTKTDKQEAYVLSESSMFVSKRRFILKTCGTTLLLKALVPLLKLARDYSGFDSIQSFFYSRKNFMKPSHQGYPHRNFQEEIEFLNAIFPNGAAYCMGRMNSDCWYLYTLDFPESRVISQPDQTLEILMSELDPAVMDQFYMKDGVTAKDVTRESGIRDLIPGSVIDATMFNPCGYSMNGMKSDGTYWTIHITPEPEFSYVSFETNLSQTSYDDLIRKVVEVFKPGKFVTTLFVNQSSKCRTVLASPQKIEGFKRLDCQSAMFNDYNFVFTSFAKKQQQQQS

[2] = target: T2, S-adenosylmethionine decarboxylase proenzyme (Homo sapiens, UniProt P17707); experiment: Inhibition of human C-terminal His-tagged AdoMetDC assessed as release of 14CO2 from S-adenosyl-L-[carboxy-14C]methionine
T2 sequence (P17707 whole entry): T1 sequence (whole entry)
In short: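 Enzyme: human AdoMetDC from a pQE30 plasmid with the (H)6 tag at the C-terminus in place of the terminal -QQQQQS. Expressed in E. coli JM109 with IPTG induction overnight at 15 °C, then purified on Talon resin and Sephadex G-75 in putrescine-containing buffer. Assay used 1 nM enzyme, no inhibitor plus at least five inhibitor concentrations. IC50 came from curve fits of concentration versus % inhibition.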

Compound | inhibition [1] [%] | IC50 [2] [nM]
CN(CCNC(=N)N)C[C@H]1O[C@@H](n2cnc3c(N)ncnc32)[C@H](O)[C@@H]1O | < 5 | 
CN(CCN)C[C@H]1O[C@@H](n2cnc3c(N)ncnc32)[C@H](O)[C@@H]1O | < 5 | 
CNCCCNC[C@H]1O[C@@H](n2c(NC)nc3c(N)ncnc32)[C@H](O)[C@@H]1O | < 5 | 
CN(CCCCON)C[C@H]1O[C@@H](n2c(-c3ccccc3)nc3c(N)ncnc32)[C@H](O)[C@@H]1O | < 5 | 
CN(CCON)C[C@H]1O[C@@H](n2c(-c3ccccc3)nc3c(N)ncnc32)[C@H](O)[C@@H]1O | < 5 | 
Cc1nc2c(N)ncnc2n1[C@@H]1O[C@H](C[S+](C)C)[C@@H](O)[C@H]1O |  | 3000
CNCCNC[C@H]1O[C@@H](n2c(C)nc3c(N)ncnc32)[C@H](O)[C@@H]1O | < 5 | 
CNCCCNC[C@H]1O[C@@H](n2c(-c3ccccc3)nc3c(N)ncnc32)[C@H](O)[C@@H]1O | < 5 | 
CN(CCCN)C[C@H]1O[C@@H](n2c(-c3ccccc3)nc3c(N)ncnc32)[C@H](O)[C@@H]1O | < 5 | 
CNc1nc2c(N)ncnc2n1[C@@H]1O[C@H](CN(C)CCCCON)[C@@H](O)[C@H]1O |  | 49
Cc1nc2c(N)ncnc2n1[C@@H]1O[C@H](CN(C)CC(N)=O)[C@@H](O)[C@H]1O | < 5 | 
CNCCNC[C@H]1O[C@@H](n2cnc3c(N)ncnc32)[C@H](O)[C@@H]1O | < 5 | 
